Most compounds without a hit are left out; they make up all but 2.4% or so of the library.
MC4R antag cAMP: blocks human MC4R cAMP signaling; MC4R-expressing cells, MTII-stimulated cAMP, LANCE TR-FRET; 0.48% of 360,000 active; AID 540295; inhibition, % at 6.5 µM;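 active means inhibition above its plate's cutoff, the mean of tested wells on that plate plus 3 SD, cut at about 29% in these data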;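 further: 0% = Melanotan II alone and 100% = Melanotan II plus saturating MCL0020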
Target sequence (P32245 whole entry, looked up): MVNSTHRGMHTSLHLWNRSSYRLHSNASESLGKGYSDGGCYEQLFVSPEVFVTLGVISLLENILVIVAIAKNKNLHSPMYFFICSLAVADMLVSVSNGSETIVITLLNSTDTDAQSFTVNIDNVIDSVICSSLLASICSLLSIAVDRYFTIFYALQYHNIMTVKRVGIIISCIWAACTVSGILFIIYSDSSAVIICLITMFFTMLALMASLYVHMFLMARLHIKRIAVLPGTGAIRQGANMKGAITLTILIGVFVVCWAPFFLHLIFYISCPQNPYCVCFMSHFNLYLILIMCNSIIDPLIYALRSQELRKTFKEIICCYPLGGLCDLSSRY
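Material: U2OS-MC4R stable cell line | Reagent: Melanotan II challenge after compound preincubation | Doses: One concentration, 6.5 µM nominal | Incubation: 30-min compound preincubation, 1-h Melanotan II challenge, 1-h detection, room temperature | Signal: TR-FRET cAMP assay | Replicates: One well per compound, no replicates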
MC4R ag barr: activates human MC4R beta-arrestin recruitment | U2OS MC4R beta-arrestin complementation, luminescence; percent of melanotan II response, DMSO zero | 0.98% of 360,000 active | AID 540308 | activation, % at 8.9 µM | P32245;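 active means activation above a per-plate cutoff, the mean activation of sample wells on that plate plus 3 SD, cut at about 8% in these data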
Tb MetRS inh: Trypanosoma brucei MetRS inhibition | purified T. brucei MetRS, ATP depletion, Kinase-Glo luminescence | inhibition, % at 11.9 µM | 0.4% of 360,000 active | AID 624268;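 active means inhibition above a per-plate cutoff of the control wells' mean inhibition plus 3 SD, cut at about 5.5% in these data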;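 further: 0% = DMSO wells median and 100% = median of wells with control inhibitor compound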
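Material: parasite MetRS enzyme / Replication: singlicate, one well per compound / Signal: luminescence of leftover ATP / Schedule: 2 h aminoacylation at 25 °C after 15 min preincubation / Medium: HEPES-MgCl2-KCl buffer plus DTT, spermine, BSA, pyrophosphatase / Doses: 11.9 µM single point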
TAG inh: inhibitors of triacylglycerol accumulation | 0.66% of 230,000 active | inhibition, % at 12.5 µM | AID 651582 | H9c2 cells, Nile Red lipid (TAG) fluorescence; cells loaded with 200 µM oleic acid;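 active means pattern-corrected inhibition of lipid staining of at least 50% with the nuclear-stain viability signal not falling by more than 50%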;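 further: 0% = DMSO wells and 100% = triacsin C control wells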
aDG glyco up: increases alpha dystroglycan glycosylation; Pro5-aDG cells, alpha-DG glycosylation AlphaScreen (IIH6); 0% Pro5, 100% B10-LARGE cell signal; activation, % at 10 µM; 0.22% of 360,000 active; AID 624168;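 active means activation of at least 8% versus controls, or a plate z-score of at least 8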;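 further: Pro5 are CHO cells carrying HIG-tagged alpha-DG that lacks glycosylation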
NTR1 ag: agonists of human neurotensin receptor NTR1 | P30989 | NTR1-U2OS beta-arrestin-GFP spot imaging, agonist mode | activation, % at 20 µM | 0.17% of 330,000 active | AID 493036;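 active means activation at or above 40% of the spot to cytoplasm intensity ratio, with at least 20 cells analyzed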;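 further: 0% = DMSO without peptide and 100% = 100 nM NTR1 peptide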
MC4R barr conf: human MC4R beta-arrestin agonism confirmation. 31% of 2,400 active. shares compounds with MC4R ag barr. activation, % at 8.9 µM. U2OS MC4R beta-arrestin recruitment, luminescence; scaled DMSO 0%, Melanotan II 100%;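 active means mean activation across replicates above the hit cutoff set in the earlier primary screen, cut at about 8% in these data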
MOR-DOR barr ag: activates mu-delta opioid heterodimer, MC4R agonist counter-screen; activation, % at 9.2 µM; shares compounds with MC4R ag barr; 5.8% of 2,400 active; U2OS PathHunter beta-arrestin, beta-gal luminescence; percent of deltorphin B response, DMSO zero;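 active means mean activation across replicates exceeds the hit threshold derived in the earlier primary screen, cut at about 18% in these data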;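 further: 100% = deltorphin B at 0.9 µM final and 0% = DMSO alone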
* = called active by the depositor; · = no result given.

SMILES	MC4R antag cAMP	MC4R ag barr	Tb MetRS inh	TAG inh	aDG glyco up	NTR1 ag	MC4R barr conf	MOR-DOR barr ag
COCCN(CC(=O)Nc1cccc(C)c1C)C(=O)/C=C/c1ccc2c(c1)OCCO2	0	-3	0	-11	0	·	·	·
Cc1cc(NC(=O)COc2ccc3c(C)c(C)c(=O)oc3c2)no1	5	0	0	-3	0	·	·	·
Nc1nc(CCl)nc(Nc2cccc3ccccc23)n1	7	26*	0	81*	0	6	19*	43*
O=C(COc1ccccc1)NC(=S)Nc1cccc2c(O)cccc12	-6	5	0	12	0	·	·	·
OC1(C#Cc2c(-c3ccsc3)oc3ccc(N4CCOCC4)cc23)CCCCC1	19	13*	0	2	0	18	8	5
Cc1ccc(NC(=O)CCN2C(=O)c3cccc4cccc(c34)C2=O)cc1	5	19*	0	3	0	2	3	8
COc1ccc(S(=O)(=O)N2CCOCC2)cc1NC(=O)c1ccccc1-c1ccc(C(F)(F)F)cc1	18	10*	1	·	0	2	0	2
Cc1cccc(NC(=O)NNC(=O)c2cc(-c3ccccc3Cl)nc3ccccc23)c1	5	-1	-1	5	0	3	·	·
COC(=O)[C@]12CCCCC=C1N(Cc1ccc(Cl)cc1Cl)C(=O)[C@H](CC(=O)NCC1CCCCC1)C2	·	·	-1	·	0	·	·	·
CCCCCn1c(CN2CCN(C(=O)c3ccco3)CC2)nc2c1c(=O)n(C)c(=O)n2C	8	0	0	2	0	0	·	·
C#Cc1ccc(NC(=O)C2(C)CCN2C(=O)CC(c2ccccc2)c2ccccc2)cc1 (centres undefined)	1	1	0	7	0	·	·	·
O=C1NC[C@@H](c2ccccc2)OC(=O)[C@H](Cc2ccc(F)cc2)C/C=C\C[C@H]1CC(=O)N(CCO)Cc1ccccc1	15	-2	0	0	0	2	·	·
CCN1/C(=C2/SC(=S)NC2=O)Sc2ccccc21	2	0	-1	5	0	0	·	·
COC(=O)c1ccc(CSc2nnc(NC(=O)c3cc4c(s3)CCCC4)s2)cc1	7	18*	0	·	0	0	0	2
CC(=O)c1ccc2c(c1)Cc1cc(C(C)=O)ccc1-2	-5	14*	-1	·	1	0	-1	8
Cc1ccc(SCC(=O)Nc2ccc(C(=O)Nc3ccc(O)cc3)cc2)cc1	-5	11*	0	14	0	0	1	1
Cc1ccc(C(=O)Nc2oc(-c3ccccc3)cc2C#N)cc1	5	12*	0	26	0	3	4	4
O=C(COC(=O)c1cc(Br)ccc1O)Nc1ccc2c(c1)OCO2	2	10*	0	-5	0	2	1	3
CCOC(=O)c1cc2c(c(-c3cccc(C#Cc4ccc(OC)c(OC)c4)c3)n1)[C@@H](CCO)N(S(=O)C(C)(C)C)C2 (some centres undefined)	·	·	0	·	0	·	·	·
COc1cccc(/C=N/Nc2nnc3c(n2)[nH]c2ccccc23)c1OC	17	11*	0	-7	0	1	-2	2
COC(=O)c1ccccc1COc1cccn2c(N(C)Cc3cccs3)c(C)nc12	10	0	0	-16	3	·	·	·
Cc1ccc(NS(=O)(=O)c2c(C(=O)N3CCCCCC3)c(C)n(C)c2C)c(Cl)c1	3	-4	0	·	0	2	·	·
O=C(OCc1ccc(Br)cc1)c1ccncc1	-6	0	-1	·	1	0	·	·
c1nc(NCC2CCCO2)c2[nH]cnc2n1 (centres undefined)	10	0	0	·	0	1	·	·

Source: PubChem BioAssay
